Screens: PubChem BioAssay, several laboratories
The list is not random: actives were taken first. Their share in the collection is about 2.1%.
STAT1 inh = inhibitors of IFN-gamma induced STAT1 signaling; NIH 3T3 STAT1-luciferase reporter, luminescence; inhibition, % at 5.5 µM; 200,000 compounds, 0.35% hits; AID 920;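 active = inhibition above a set limit, the mean inhibition across all tested compounds plus 3 SD, cut at about 34% in these data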;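 also: 0% = IFN-gamma with DMSO and 100% = IFN-gamma with 300 µM nifuroxazide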
TNF necrop inh = inhibitors of TNF-alpha induced necroptosis in Jurkat FADD-/- cells | Jurkat FADD-/- TNF necroptosis rescue, ATP luminescence, 24 h; 0 = TNF only, 100 = no-TNF cells | activation (protection from cell death), % at 10 µM | 220,000 compounds, 0.068% hits | AID 463075;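 active = activation, meaning protection from cell death, of at least 50% relative to plate controls; inactive = activation below 50%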;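 also: necroptosis triggered by 40 ng/mL TNF-alpha added together with compound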
STAT3 activator = STAT3 signaling activation. U3A cells, IL-6 STAT3-luciferase reporter, luminescence; 100% = signal with IL-6 EC80 alone. 190,000 compounds, 0.91% hits. activation (% of control), % at 5.6 µM. AID 871;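 active = activation above the screen-wide mean of compound activation plus 3 SD, cut at about 130% in these data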;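 also: 0% = background luminescence of wells with medium and substrate only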
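Test system: human U3A cells carrying STAT3-luciferase construct; control set: IL-6-only wells as 100% reference; timing: compound pre-incubation 1 h before IL-6, then 6 h stimulation at 37 °C; also added: IL-6 stimulus at 33 ng/mL final; evaluation: % activation versus median of IL-6-stimulated wells; detection: reporter luminescence signal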
STAT3 blocker = STAT3 signaling inhibition | AID 862 | U3A cells, IL-6 STAT3-luciferase reporter, luminescence; host cell line lacks STAT1 | 190,000 compounds, 0.89% hits | inhibition, % at 5.5 µM;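 active = inhibition above the mean inhibition across all screened compounds plus 3 SD, cut at about 44% in these data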;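 also: 0% = DMSO only wells and 100% = 100 µM nifuroxazide control wells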
L929 necroptosis = blocks zVAD induced death of L929 cells | L929 zVAD necroptosis rescue, ATP luminescence, 24 h; with zVAD 60 µM | viability rescue, % at 10 µM | 220,000 compounds, 0.38% hits | AID 1377;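 active = activation, scaled between plate controls, above about 75%, limit read from the data; inactive = activation under that limit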;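 also: 0% = zVAD with DMSO and 100% = DMSO alone without zVAD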
Numbers without * were called inactive; x = no result given.

SMILES	STAT1 inh	TNF necrop inh	STAT3 activator	STAT3 blocker	L929 necroptosis
CC(=O)N(CC1CCCO1)c1nnc(-c2ccccn2)s1 (centres undefined)	-2	65*	93	14	0
O=C(Nc1nccs1)c1ccc(Cl)s1	-14	25	91	19	96*
Fc1ccc(NC(=S)NNc2ncc(C(F)(F)F)cc2Cl)c(F)c1	59*	-9	49	62*	1
Cc1ccc(/C=C/C(=O)C2C(=O)c3ccccc3C2=O)cc1	34	-2	54	60*	3
Cc1ccccc1-c1nc(-c2ccccn2)no1	77*	-8	24	99*	-1
Cn1c(C(=O)NCCN2CCOCC2)cc2c(=O)n(C)c3ccccc3c21	2	1	99	10	54
Cn1c(=O)c(C(=O)Nc2cccnc2)c(O)c2ccccc21	-15	-1	134*	-36	1
Cc1ccc2ccc(C3C(=O)c4ccccc4C3=O)nc2c1	-45	-3	165*	-74	0
COC1=C(Nc2ccccc2)C(=O)c2ccccc2C1=O	-15	-7	134*	-38	4
CC(C)n1c(-c2ccc(N(C)C)cc2)nc2ccccc21	-29	-6	110	-7	0
c1ccc2c(c1)N1CCCN=C1N2CCN1CCCCC1	23	1	98	4	-1
Cc1cc(C)c(S(=O)(=O)/N=C2/C=C(Sc3ncn[nH]3)C(=O)c3ccccc32)cc1C	1	-9	143*	-55	1
NNc1nc2ccc(F)cc2s1	-56	-1	124	-25	-1
COc1ccc(S(=O)(=O)N2Cc3ccccc3CC2C(=O)Nc2nccs2)cc1OC (centres undefined)	-17	-1	130	-30	1
CCNCCNC(=O)c1c(O)c2ccccc2n(CC)c1=O	10	3	96	11	1
CCc1cc(C(=O)NNC(=S)Nc2cccc(C)c2)cs1	-12	0	97	6	0
Cc1ccc(C(=O)/C=C/c2ccc(-c3ccccc3[N+](=O)[O-])o2)cc1	-1	-4	113	-9	0
CCOC(=O)Cc1csc2nc(-c3ccccc3)nn12	x	1	x	x	0
COC(=O)c1ccc2nc(-c3cccc(N)c3)cn2c1	60*	0	37	74*	2
COc1nc(-c2ccc(Cl)cc2)ccc1-c1noc(-c2ccco2)n1	-3	0	98	3	0
CC[C@H](C)[C@H](NC(N)=O)C(=O)Nc1ccc(NC(C)=O)cc1	x	0	x	x	-1
O=c1nc(N/N=C/c2c[nH]c3ccccc23)cn[nH]1	x	-5	x	x	0
Cc1ccc(S(=O)(=O)Nc2ccc(NC(=O)c3ccc(F)cc3)cc2)cc1	-11	2	102	-2	10
COc1cc(CNc2ccc(N3CCCC3)cc2)ccc1OCc1ccccc1	-24	-10	134*	-31	1
COc1cccc(N2CCN(c3ncnc4c3[nH]c3ccc(F)cc34)CC2C)c1 (centres undefined)	68*	-27	44	75*	6
SMILES	STAT1 inh	TNF necrop inh	STAT3 activator	STAT3 blocker	L929 necroptosis
COc1ccc(C(c2c[nH]c3ccccc23)c2c[nH]c3ccccc23)cc1O	-1	-2	192*	-107	0
Cc1ccc2nc3sc(C(=O)N4CCOCC4)c(N)c3cc2c1	50*	-2	29	90*	1
COc1ccc(-n2c(C)nc3sc4c(c3c2=O)CCC4)cc1	-2	93*	127	-32	23
Cc1cc(C2=NNC(=NC3CCCCC3)SC2)c(C)n1-c1c(C)n(C)n(-c2ccccc2)c1=O	2	3	111	-13	0
CC(C)CN(C(=O)COC(=O)Cc1c[nH]c2ccccc12)C1CCS(=O)(=O)C1 (centres undefined)	6	0	133*	-35	1
COC(=O)c1[nH]c2ccc(C)cc2c1NC(=O)CN1CCCc2ccccc21	9	-1	135*	-40	1
Cc1ccc(-c2csc(NC(=S)NC(=O)c3ccco3)n2)cc1	0	-1	89	12	x
COc1ccc2c(c1)N1CCN=C1N2C	-7	0	104	-2	0
Cc1cccnc1CN1CCN(C(=O)c2cc(COc3ccc4ncccc4c3)on2)CC1	36*	-5	63	46*	-1
Cn1c(=O)c(C(=O)Nc2ncccc2O)c(O)c2ccccc21	11	0	104	2	1
Cc1nc(-c2ccc(NC(=O)/C=C\C(=O)O)cc2)cs1	-2	0	90	14	1
COCC(=O)Nc1nc2ccccc2s1	-21	1	109	-11	1
Cc1cc(NC(=O)CSc2nc(-c3ccccc3)c(C#N)c(=O)[nH]2)no1	-11	2	105	-8	0
Cc1ccc2[nH]c3c(c2c1)CN(C(=O)CN1CCCc2ccccc21)CC3	-1	3	133*	-35	2
CC(C)(C)c1ccc(/C=N/NC(=O)c2ccccn2)cc1	43*	0	43	68*	70
O=C(Nc1cccc(Cl)c1)c1ccc(F)c(S(=O)(=O)NCc2ccc3c(c2)OCO3)c1	5	2	101	2	x
Cc1cc(C)nc(Nc2nc3ccccc3s2)n1	-36	0	156*	-61	1
Cc1cc2nc(-c3ccc(SCC(=O)N4CCc5ccccc54)nc3)[nH]c2cc1C	-44	-24	138*	-36	1
COc1ccc(S(=O)(=O)Nc2ccc(O)c3ccccc23)cc1	2	-14	134*	-37	4
Cc1ccc(N/C=C/C(=O)c2cccs2)cc1C	53*	-1	46	66*	2
CCC1Oc2ccc(C)cc2N(CC(=O)N(Cc2cccnc2)Cc2cccc(F)c2)C1=O (centres undefined)	1	1	99	5	-1
CCCOc1ccc(CN(CCO)CCO)cc1[N+](=O)[O-]	-13	2	133*	-38	0
CCNC(=O)CSc1nnc(CN2CCCCCC2=O)n1-c1ccccn1	2	0	105	-1	2
O=C(CSCc1ccc(Cl)cc1)N/N=C/c1ccccc1	-3	2	92	10	0
Clc1ccccc1-c1nc(-c2cccnc2)no1	-31	-2	120	-21	0
